Experimental data reported in ChEMBL document CHEMBL4014339, “Discovery of 1,4-Benzodiazepine-2,5-dione (BZD) Derivatives as Dual Nucleotide Binding Oligomerization Domain Containing 1/2 (NOD1/NOD2) Antagonists Sensitizing Paclitaxel (PTX) To Suppress Lewis Lung Carcinoma (LLC) Growth in Vivo” (J Med Chem, 2017).

Columns and labels:
[1] = biological target: Nucleotide-binding oligomerization domain-containing protein 2 (Homo sapiens, UniProt Q9HC29); assay: Antagonist activity at human NOD2 expressed in HEK-Blue cells assessed as inhibition of MDP-stimulated cell activation at 10 uM preincubated for 3 hrs followed by MDP addition measured after 20 hrs by SEAP reporter gene assay; format: cell-based
Summary of the method: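 HEK-Blue hNOD1 or hNOD2 cells preincubated with compound 3 h, then stimulated 20 h with C12-iE-DAP 50 ng/mL (NOD1) or MDP 100 ng/mL (NOD2); SEAP in supernatant quantified. Primary screen at 10 μM, hits repeated in triplicate; IC50 from dose-response, mean ± SD (n = 3), only for compounds reaching ≥50% inhibition at the screening concentration.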

[2] = biological target: T1, Nucleotide-binding oligomerization domain-containing protein 1 (Homo sapiens) (UniProt Q9Y239); assay: Antagonist activity at human NOD1 expressed in HEK-blue cells assessed as inhibition of C12-iE-DAP-stimulated cell activation at 5 uM preincubated for 3 hrs followed by C12-iE-DAP addition measured after 20 hrs by SEAP reporter gene assay; format: cell-based
T1 sequence (whole entry): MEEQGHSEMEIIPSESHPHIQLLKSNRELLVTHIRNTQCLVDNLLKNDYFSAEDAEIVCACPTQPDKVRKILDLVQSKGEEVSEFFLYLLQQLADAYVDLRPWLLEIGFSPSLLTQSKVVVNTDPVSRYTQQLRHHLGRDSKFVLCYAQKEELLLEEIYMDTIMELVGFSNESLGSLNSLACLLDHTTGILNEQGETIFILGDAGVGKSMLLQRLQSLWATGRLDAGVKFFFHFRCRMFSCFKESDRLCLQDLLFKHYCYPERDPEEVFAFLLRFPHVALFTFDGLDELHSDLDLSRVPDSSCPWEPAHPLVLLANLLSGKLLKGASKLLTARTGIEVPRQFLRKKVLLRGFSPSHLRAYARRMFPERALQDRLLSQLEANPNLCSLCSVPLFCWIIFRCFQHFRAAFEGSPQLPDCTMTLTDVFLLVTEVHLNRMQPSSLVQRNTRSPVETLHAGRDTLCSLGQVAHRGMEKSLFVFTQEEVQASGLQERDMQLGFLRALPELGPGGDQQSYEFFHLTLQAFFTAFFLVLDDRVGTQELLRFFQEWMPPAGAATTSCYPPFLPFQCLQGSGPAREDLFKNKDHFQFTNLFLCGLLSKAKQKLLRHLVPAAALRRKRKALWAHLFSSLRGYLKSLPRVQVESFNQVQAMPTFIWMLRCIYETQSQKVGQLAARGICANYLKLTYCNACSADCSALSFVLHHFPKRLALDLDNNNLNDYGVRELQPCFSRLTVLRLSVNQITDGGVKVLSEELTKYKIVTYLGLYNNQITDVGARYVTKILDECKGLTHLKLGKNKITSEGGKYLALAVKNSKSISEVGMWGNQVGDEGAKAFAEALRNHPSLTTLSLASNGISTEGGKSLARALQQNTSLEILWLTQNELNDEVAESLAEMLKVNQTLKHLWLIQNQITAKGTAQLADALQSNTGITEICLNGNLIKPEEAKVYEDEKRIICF

Sequence of Nucleotide-binding oligomerization domain-containing protein 2 (Q9HC29 whole entry, the tested form may be a part): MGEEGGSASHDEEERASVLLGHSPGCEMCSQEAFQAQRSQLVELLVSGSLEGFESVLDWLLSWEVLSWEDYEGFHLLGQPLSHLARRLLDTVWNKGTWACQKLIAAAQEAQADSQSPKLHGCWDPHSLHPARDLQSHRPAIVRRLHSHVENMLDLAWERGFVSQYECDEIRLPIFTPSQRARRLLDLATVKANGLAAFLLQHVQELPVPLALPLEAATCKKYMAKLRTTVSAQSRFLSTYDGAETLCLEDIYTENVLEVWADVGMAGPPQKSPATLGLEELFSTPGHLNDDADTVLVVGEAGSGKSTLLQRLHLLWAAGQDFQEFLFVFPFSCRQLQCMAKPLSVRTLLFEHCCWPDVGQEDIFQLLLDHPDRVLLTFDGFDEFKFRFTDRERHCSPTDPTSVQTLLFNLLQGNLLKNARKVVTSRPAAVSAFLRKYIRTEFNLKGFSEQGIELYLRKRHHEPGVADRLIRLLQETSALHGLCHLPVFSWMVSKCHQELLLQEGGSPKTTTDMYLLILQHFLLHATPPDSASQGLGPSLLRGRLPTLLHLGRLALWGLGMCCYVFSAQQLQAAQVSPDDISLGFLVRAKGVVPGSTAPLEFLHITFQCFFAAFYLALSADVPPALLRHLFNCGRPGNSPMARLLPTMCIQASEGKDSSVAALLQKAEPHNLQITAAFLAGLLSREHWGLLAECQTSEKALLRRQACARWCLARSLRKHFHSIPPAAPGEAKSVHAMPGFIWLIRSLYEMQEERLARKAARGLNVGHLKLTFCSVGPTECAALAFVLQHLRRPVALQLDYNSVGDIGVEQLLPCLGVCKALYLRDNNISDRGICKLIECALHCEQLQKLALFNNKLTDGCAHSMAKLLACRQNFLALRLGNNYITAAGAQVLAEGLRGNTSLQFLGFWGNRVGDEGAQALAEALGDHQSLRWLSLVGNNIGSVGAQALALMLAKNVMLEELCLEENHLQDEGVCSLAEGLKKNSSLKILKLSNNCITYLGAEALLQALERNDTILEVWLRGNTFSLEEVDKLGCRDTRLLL

SMILES: CCCNC(=O)CC[C@H]1NC(=O)c2cc(Oc3cccc(N(C)C)c3)c(NC(=O)COCc3ccccc3)cc2NC1=O
- inhibition [1]: 80.4%
- inhibition [2]: 77.7%
